Results reported in ChEMBL document CHEMBL4411297, “Discovery, synthesis and anti-atherosclerotic activities of a novel selective sphingomyelin synthase 2 inhibitor” (Eur J Med Chem, 2019).
Calls of active or inactive are those of the source. No cut-off for these calls is given here.

How the values were obtained:
[1] = MRT (0 to 8 hrs) in C57BL/6J mouse at 50 mg/kg/day, ig by HPLC-MS/MS analysis; assay type: ADME, organism-based; settings: in vivo, po
Method in brief: (§1)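 Male C57BL/6J mice (6–8 weeks, ~20 g), fasted 12 h, given a single intragastric dose of 25, 50 or 100 mg/kg in 10% DMSO/30% PEG/0.9% NaCl. Retro-orbital blood at 5 min to 8 h; plasma protein-precipitated with methanol plus internal standard, assayed by LC-MS/MS; noncompartmental analysis. Mean ± SD, n = 6.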

[2] = Tmax in C57BL/6J mouse at 100 mg/kg/day, ig by HPLC-MS/MS analysis; assay type: ADME, organism-based; settings: in vivo, po; method in brief: as §1
[3] = Dose normalized AUC (0 to 8 hrs) in C57BL/6J mouse at 50 mg/kg/day, ig by HPLC-MS/MS analysis; assay type: ADME, organism-based; settings: in vivo, po
Method in brief: (§2)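 Male C57BL/6J mice, six to eight weeks old, about 20 g, fasted 12 h with free water. Given a single intragastric dose of 25, 50 or 100 mg/kg in 10% DMSO/30% PEG-100/0.9% NaCl. Blood taken retro-orbitally at 5 min to 8 h. Plasma protein-precipitated with methanol plus internal standard, then HPLC-MS/MS on a C18 column. Noncompartmental analysis, n = 6.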

[4] = tested on: Mus musculus; experiment: Effect on body weight in apoE knockout mouse fed with western-type diet at 12.5 to 40 mg/kg/day, ig for 7 weeks; assay type: ADME, organism-based; settings: in vivo, po, 1176 h
Method in brief: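 ApoE KO mice on Western-type diet, dosed by gavage daily at 12.5 or 40 mg/kg for 7 weeks. Body weight recorded weekly throughout dosing and compared with vehicle, 10 mice per group.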

[5] = tested on: Mus musculus; experiment: Anti-atherosclerotic activity in apoE knockout mouse fed with western-type diet assessed as reduction in lesions in whole aorta at 12.5 mg/kg/day, ig for 7 weeks by oil-red O staining-based assay relative to control; assay type: functional; set-up: scale not given: the % may be the effect or the level left
Method in brief: (§3)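 ApoE KO mice fed Western-type diet, then given 12.5 or 40 mg/kg/day by gavage in 30% PEG-400/10% DMSO/0.9% NaCl for 7 weeks. Aortic root: H&E-stained 4 µm sections, mean lesion area from 6 sections per animal. Whole aorta: en face Oil Red O staining, percentage of area stained. Compared with vehicle, n = 10.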

[6] = Dose normalized AUC (0 to 8 hrs) in C57BL/6J mouse at 25 mg/kg/day, ig by HPLC-MS/MS analysis; assay type: ADME, organism-based; settings: in vivo, po; method in brief: as §2
[7] = Apparent oral clearance in C57BL/6J mouse at 100 mg/kg/day, ig by HPLC-MS/MS analysis; assay type: ADME, organism-based; settings: in vivo; method in brief: as §2
[8] = tested on: Mus musculus; experiment: Anti-atherosclerotic activity in apoE knockout mouse fed with western-type diet assessed as reduction in lymphocyte count at 12.5 mg/kg/day, ig for 7 weeks by flow cytometric analysis relative to control; assay type: functional; set-up: scale not given: the % may be the effect or the level left
Method in brief: (§4)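 ApoE KO mice started at 8 weeks old on Western-type diet for 6 weeks. Then dosed by gavage daily with vehicle, 12.5 or 40 mg/kg for 7 weeks with the diet continued, 10 mice per group. Blood single-cell suspensions stained with antibodies in PBS and analysed by flow cytometry. Mean ± SD, n = 5.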

[9] = Apparent volume of distribution during terminal phase in C57BL/6J mouse at 100 mg/kg/day, ig by HPLC-MS/MS analysis; assay type: ADME, organism-based; settings: in vivo, po, read-out: Vz/F; method in brief: as §2
[10] = Apparent volume of distribution during terminal phase in C57BL/6J mouse at 25 mg/kg/day, ig by HPLC-MS/MS analysis; assay type: ADME, organism-based; settings: in vivo, po, read-out: Vz/F; method in brief: as §2
[11] = tested on: Mus musculus; experiment: Effect on plasma AST levels in C57BL/6J mouse at 100 mg/kg/day, ig qd for 7 days measured on day 7; assay type: ADME, organism-based; settings: in vivo, po, 168 h
Method in brief: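 C57BL/6J mice dosed by gavage at 100 mg/kg once daily for 7 days. Plasma SM sampled on days 0, 3 and 7. Plasma ALT and AST measured on day 7 by automated analyzer. Compared with vehicle, n = 10.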

[12] = tested on: Mus musculus; experiment: Anti-atherosclerotic activity in apoE knockout mouse fed with western-type diet assessed as reduction in CD11b+/CD11c+ dendritic cells at 40 mg/kg/day, ig for 7 weeks by flow cytometric analysis relative to control; assay type: functional; set-up: scale not given: the % may be the effect or the level left; method in brief: as §4
[13] = tested on: Mus musculus; experiment: Anti-atherosclerotic activity in apoE knockout mouse fed with western-type diet assessed as reduction in lesions in whole aorta at 40 mg/kg/day, ig for 7 weeks by oil-red O staining-based assay relative to control; assay type: functional; set-up: scale not given: the % may be the effect or the level left; method in brief: as §3
[14] = tested on: Mus musculus; experiment: Anti-atherosclerotic activity in apoE knockout mouse fed with western-type diet assessed as reduction in macrophage content at 12.5 mg/kg/day, ig for 7 weeks by immunostaining assay relative to control; assay type: functional; set-up: scale not given: the % may be the effect or the level left
Method in brief: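 ApoE KO mice on Western-type diet, dosed by gavage at 12.5 or 40 mg/kg/day for 7 weeks. Aortic root sections 4 µm thick immunostained with MOMA-2: primary antibody 1 h at room temperature, biotinylated secondary, HRP-streptavidin, DAB, hematoxylin counterstain. Stained area quantified and expressed relative to vehicle.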

[15] = Cmax in C57BL/6J mouse at 100 mg/kg/day, ig by HPLC-MS/MS analysis; assay type: ADME, organism-based; set-up: dose 100 mg/kg/day, route intragastric; settings: in vivo, po; method in brief: as §2
[16] = biological target: T1, Phosphatidylcholine:ceramide cholinephosphotransferase 2 (Homo sapiens, UniProt Q8NHU3); experiment: Inhibition of SMS2 (unknown origin) over-expressed in H5 insect cell lysate using C6-NBD-Ceramide and DMPC as substrates preincubated for 30 mins followed by substrate addition and measured after 2 hrs by TLC or HPLC method; assay type: subcellular
T1 sequence (Q8NHU3 whole entry): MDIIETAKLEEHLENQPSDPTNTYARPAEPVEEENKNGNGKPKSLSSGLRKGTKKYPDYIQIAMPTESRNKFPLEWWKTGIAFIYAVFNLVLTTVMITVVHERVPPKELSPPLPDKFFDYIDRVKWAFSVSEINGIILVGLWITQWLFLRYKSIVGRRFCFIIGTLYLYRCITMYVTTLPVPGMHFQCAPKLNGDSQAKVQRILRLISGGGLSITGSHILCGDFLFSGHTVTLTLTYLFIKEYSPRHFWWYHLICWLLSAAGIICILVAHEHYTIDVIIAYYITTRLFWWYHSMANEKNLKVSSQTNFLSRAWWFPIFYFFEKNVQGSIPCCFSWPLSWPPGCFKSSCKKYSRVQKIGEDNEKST

[17] = Half life in C57BL/6J mouse at 100 mg/kg/day, ig by HPLC-MS/MS analysis; assay type: ADME, organism-based; settings: in vivo, po; method in brief: as §2
[18] = AUC (0 to infinity) in C57BL/6J mouse at 25 mg/kg/day, ig by HPLC-MS/MS analysis; assay type: ADME, organism-based; set-up: dose 25 mg/kg/day, time infinity, route intragastric; settings: in vivo, po; method in brief: as §2
[19] = tested on: BMDM; experiment: Inhibition of LPS-induced MCP1 production in C57BL/6J mouse bone marrow derived macrophages at 6.25 to 50 uM preincubated for 17 hrs followed by LPS-stimulation and measured after 6 hrs by ELISA; assay type: functional, cell-based
Method in brief: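 Mouse bone marrow-derived macrophages exposed to a range of inhibitor concentrations for 17 h, then LPS 50 ng/ml for 6 h; IL-6 and MCP-1 in culture medium quantified by ELISA. Mean ± SD, n = 7.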

[20] = MRT (0 to infinity) in C57BL/6J mouse at 25 mg/kg/day, ig by HPLC-MS/MS analysis; assay type: ADME, organism-based; settings: in vivo, po; method in brief: as §1

MRT [1]: 1.66 h
Tmax [2]: 6 min
AUC/dose [3]: 0.12 µg·h/mL
AUC/dose [6]: 0.08 µg·h/mL
CL/F [7]: 143 mL/min
Vd/F [9]: 28.8 L
Vd/F [10]: 51.4 L
Cmax [15]: 14100 ng/mL
IC50 [16]: 0.88 µM
half-life [17]: 2.51 h
AUC(0-inf) [18]: 2360 ng·h/mL
MRT inf [20]: 3.64 h
SMILES: CCc1ccccc1COc1ccccc1C(=O)Nc1cccnc1
Activity [4]: Non-Toxic
Activity [5]: 32%
Activity [8]: 21%
Activity [11]: Non-Toxic
Activity [12]: 57%
Activity [13]: 41%
Activity [14]: 28%
inhibition [19]: Active
